Most compounds without a hit are left out; they make up all but 2.1% or so of the library.
CCR6 antag = CCR6 receptor antagonists, primary screen, cell-based, CHO-K1, luminescence, beta-arrestin, uHTS | CHO-K1 CCR6 PathHunter beta-arrestin, CCL20-stimulated | inhibition, % at 20 µM | hit rate 0.49% among 340,000 | AID 493098, 2011;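 active = compounds whose inhibition of the agonist-driven luminescence signal at 20 µM reaches about 50%, limit read from the data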;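 also: cells stimulated with CCL20 at 14 nM final; plate controls were DMSO with CCL20 for no effect and DMSO without agonist for full effect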
EBI2 block = EBI2 receptor antagonists, beta-arrestin recruitment, primary screen, cell-based, luminescence, 7a,25-OHC stimulation, uHTS; hit rate 0.81% among 360,000; G-protein coupled receptor 183 (Homo sapiens), P32249; inhibition, % at 5 µM; 7a,25-OHC stimulated; AID 651636, 2012; in the data active = inhibition above about 38%;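 also: enzyme fragment complementation signal reports receptor beta-arrestin coupling in cells; 0% = agonist plus DMSO wells and 100% = wells without agonist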
Target sequence (P32249 whole entry, looked up, the tested form may be a part): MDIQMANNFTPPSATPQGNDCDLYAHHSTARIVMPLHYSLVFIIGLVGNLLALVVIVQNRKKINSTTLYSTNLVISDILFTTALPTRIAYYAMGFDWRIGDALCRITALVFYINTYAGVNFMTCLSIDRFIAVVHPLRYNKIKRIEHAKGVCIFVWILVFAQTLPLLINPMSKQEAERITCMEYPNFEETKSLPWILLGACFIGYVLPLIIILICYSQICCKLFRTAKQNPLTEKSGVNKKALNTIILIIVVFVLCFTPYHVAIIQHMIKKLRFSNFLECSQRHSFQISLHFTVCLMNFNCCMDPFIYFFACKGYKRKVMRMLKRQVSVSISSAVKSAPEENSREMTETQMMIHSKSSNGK
APJ ag = agonists of human apelin receptor APJ, primary screen, CHO-K1 cells, PathHunter beta-arrestin, luminescence; hit rate 0.11% among 330,000; 0% DMSO wells, 100% apelin; activation, % at 20 µM;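 active = activation more than six SD over the plate average, tested at 20 µM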;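 also: 0% = DMSO alone and 100% = apelin-13 at 10 nM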
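assay system = CHO-K1 APJ beta-arrestin complementation cell line | input = cell density 1000 per well | dosing = compound 20 µM once, DMSO 1% | timing = compound 90 min 25 °C, reagent 1 h | measured by = luminescence from split beta-galactosidase complementation, Galacton Star/Emerald II substrate | read-out basis = APJ agonist activity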
CXCR6 block = CXCR6 receptor inhibitors, primary screen, cell-based, beta-arrestin, luminescence, CHO-K1 PathHunter, 1536-well; hit rate 0.36% among 360,000; C-X-C chemokine receptor type 6 (Homo sapiens), O00574; inhibition, % at 20 µM; AID 602244, 2012; in the data active = inhibition above about 34%, passing the limit was not always enough;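 also: antagonist mode with CXCL16 agonist at 10 nM final; 0% = 10 nM CXCL16 with DMSO and 100% = unstimulated wells without agonist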
Target sequence (O00574 whole entry, looked up): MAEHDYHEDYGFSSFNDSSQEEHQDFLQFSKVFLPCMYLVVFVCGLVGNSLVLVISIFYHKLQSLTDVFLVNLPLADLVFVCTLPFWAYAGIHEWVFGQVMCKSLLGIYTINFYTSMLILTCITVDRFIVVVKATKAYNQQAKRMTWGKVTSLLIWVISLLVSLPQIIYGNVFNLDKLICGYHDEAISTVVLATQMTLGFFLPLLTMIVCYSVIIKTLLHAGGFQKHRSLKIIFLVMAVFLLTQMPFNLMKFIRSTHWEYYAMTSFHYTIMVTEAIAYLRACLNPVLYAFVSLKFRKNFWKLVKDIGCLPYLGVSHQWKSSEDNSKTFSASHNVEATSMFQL
APJ antag = antagonists of human apelin receptor APJ, primary screen, CHO-K1 cells, beta-arrestin complementation, luminescence; hit rate 0.32% among 330,000; P35414; inhibition, % at 20 µM;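 active = inhibition above about 40% at 20 µM, limit read from the data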;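 also: cells challenged with 10 nM apelin-13 agonist together with compound; plate controls were apelin-13 plus DMSO wells for no effect and DMSO wells lacking apelin-13 for full effect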
m5-HT2A agonist = mouse Htr2a agonists via beta-arrestin recruitment, primary screen, cell-based, luminescence | 5-hydroxytryptamine receptor 2A (Mus musculus), P35363 | CHO-K1 mHTR2A beta-arrestin complementation; percent of 30 µM serotonin response | activation, % at 7.6 µM | hit rate 0.66% among 360,000 | AID 624169, 2012;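 active = activation above a run cutoff, the mean activation of all tested compounds plus 3 SD, cut at about 14% in these data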;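 also: 0% = plate median of compound wells and 100% = 30 µM serotonin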
CXCR6 confirm = CXCR6 receptor antagonists, confirmation, cell-based, single concentration, beta-arrestin, luminescence | hit rate 65% among 700 | shares compounds with CXCR6 block | inhibition, % at 20 µM | CHO-K1 CXCR6 PathHunter beta-arrestin;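 active = mean inhibition over four retests above 40%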;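 also: receptor stimulated with 10 nM CXCL16 agonist; beta-galactosidase fragment complementation upon beta-arrestin recruitment to receptor; plate controls were CXCL16 plus DMSO for no effect and DMSO without CXCL16 for full effect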
Numbers without * were called inactive; x = no result given.

SMILES | CCR6 antag | EBI2 block | APJ ag | CXCR6 block | APJ antag | m5-HT2A agonist | CXCR6 confirm
Cc1cc(C)c(OCC(=O)Nc2nc(-c3ccccn3)cs2)c(C)c1 | x | -12 | -4 | 52* | -9 | 0 | 39
CS(=O)(=O)c1ccc2nc(NC(=O)CN3CCC(Cc4ccccc4)CC3)sc2c1 | 28 | 1 | -4 | -6 | -4 | -2 | x
Cc1cc(C)cc(NC(=O)c2cccnc2)c1 | 13 | -3 | 2 | 40* | -4 | 10 | 5
CNC[C@@H](CC1CCCCC1)NC[C@H](CC(C)C)NCCc1cccc(C(F)(F)F)c1 | 41 | -12 | -8 | 42* | 15 | 4 | 37
CCOc1cc(/C=C2\C(=O)N(c3cccc(C(F)(F)F)c3)C(=O)c3ccccc32)ccc1O | 46 | 4 | -2 | 44* | 15 | 1 | 43*
Cc1[nH]c2ccccc2c1C(=O)C(C)OC(=O)c1ccccc1NCCO (stereo not drawn) | 13 | 8 | 2 | -7 | -24 | 0 | x
CCC/C=C/c1ccc(CN2C(C)C(=O)N(Cc3cn(CCOCOC)nn3)CCS2(=O)=O)cc1 (stereo not drawn) | x | 4 | x | 42* | x | -5 | 7
COC(=O)c1cc(S(=O)(=O)N2c3ccccc3CC2C)cn1C (stereo not drawn) | 16 | -4 | 3 | 8 | 9 | -7 | x
CCOC(=O)c1ccc(N2CCN(C(=O)c3ccccc3)CC2)c(NC(=O)c2ccco2)c1 | 6 | -10 | 0 | 12 | 4 | 6 | x
Cc1ccc(S(=O)(=O)N2CCCCC2)cc1NC(=O)CSc1nnc(C2CC2)n1C | 1 | 0 | 0 | -8 | 6 | -3 | x
CCC(C)C(CO)NCCCn1cnc2c(OC)ncnc21 (stereo not drawn) | x | -7 | x | 43* | x | 4 | 9
O=C(CSc1nnc(-c2ccccc2)n1-c1ccc(Cl)cc1)N/N=C/c1ccccc1C(=O)O | 6 | -4 | -3 | 3 | -1 | 2 | x
O=C(c1ccc(-n2nc(C(F)(F)F)c3c2CCCC3)cc1)N1CCOCC1 | 18 | -8 | -2 | 47* | -2 | 7 | -14
C#CCCOC(=O)Nc1ccccc1 | -2 | -9 | -1 | 4 | 7 | -1 | x
O=C1CC(c2ccco2)Cc2nc(N3CCc4ccccc4C3)ncc21 (stereo not drawn) | 29 | 4 | -3 | 44* | 10 | -2 | -2
O=C(Nc1ccc2c(c1)OCO2)c1ccc2c(c1)S(=O)(=O)c1ccccc1C2=O | 15 | -20 | 16 | -20 | -87 | 2 | x
O=C(CSc1nc2sccc2c(=O)[nH]1)N1CCN(c2ccccc2)CC1 | 9 | -5 | 5 | 7 | -3 | -5 | x
CS(=O)(=O)c1ccc2nc(NC(=O)CN3CCN(Cc4ccccc4)CC3)sc2c1 | 2 | 0 | 3 | 40* | 11 | 0 | 9
CC(=O)c1ccc(N2CCN(C(=O)COc3ccc4ccccc4c3)CC2)cc1 | x | 8 | x | 5 | x | 9 | x
O=Cc1s/c(=N\S(=O)(=O)c2ccccc2)n(CCCCl)c1Cl | 105* | 22 | x | 98* | x | 1 | 104*
CC1(C)Cc2ccccc2C(NNC(=O)c2ccccn2)=N1 | 28 | -3 | -6 | 45* | 22 | -1 | 41*
C[N+](C)(C)CCCC(=O)c1ccc2c(c1)OCO2 | -6 | -17 | 3 | -8 | -2 | -3 | x
CCOC(=O)C1CCCN(c2nc3ccccc3nc2NS(=O)(=O)c2ccc(C)cc2)C1 (stereo not drawn) | 0 | 3 | -2 | 2 | -8 | 12 | x
Cc1ccccc1CS(=O)(=O)c1nnc([C@H](Cc2ccccc2)NC(=O)OC(C)(C)C)o1 | 89* | 21 | -4 | 64* | 24 | -3 | 58*
COc1ccc([C@H]2CC(=O)C=C(c3cccc(OC)c3)C2)cc1 | 11 | 34 | -3 | 1 | 17 | -1 | x
SMILES | CCR6 antag | EBI2 block | APJ ag | CXCR6 block | APJ antag | m5-HT2A agonist | CXCR6 confirm
CCn1c(C)cs/c1=N\S(=O)(=O)c1ccccc1 | -14 | 1 | -2 | -8 | 5 | -3 | x
O=C1c2cccc3c([N+](=O)[O-])ccc(c23)C(=O)N1c1ccccn1 | x | 24 | 0 | 52* | 30 | 0 | 52*
O=C(Nc1nnc(-c2ccc(Cl)s2)o1)C1CCCCC1 | 18 | -6 | -2 | 13 | 4 | 10 | x
COc1cccc(CNS(=O)(=O)c2ccc3c(c2)oc(=O)n3C)c1 | -7 | -2 | 2 | 2 | -5 | 0 | x
COc1cc(/C=C/C(O)=C/C(=O)/C=C/c2ccc(O)cc2)ccc1O | 61* | 13 | -9 | 40* | 4 | -6 | 45*
O=C(Nc1ccccc1)c1ccc(-c2ccc(Br)cc2)o1 | 1 | 0 | -4 | 3 | -3 | 2 | x
CCOC(=O)[C@]12CCC=C1N(Cc1ccc(Cl)cc1Cl)C(=O)[C@H](CC(=O)NCC1CCCCC1)C2 | x | 10 | x | 9 | x | 1 | x
O=C(COC(=O)C1CCN(S(=O)(=O)c2cccs2)CC1)c1cc2ccccc2o1 | 74* | 15 | -12 | 34* | 37 | -7 | 42*
O=C(COC(=O)C1COc2ccccc2O1)Nc1ccccc1OC(F)F (stereo not drawn) | -5 | -8 | 0 | 6 | 2 | 3 | x
COC(=O)c1cc([N+](=O)[O-])c(-n2cncn2)c([N+](=O)[O-])c1 | 97* | 10 | x | 79* | x | 3 | 96*
CCN(CC)S(=O)(=O)c1ccc2nnn(O)c2c1 | 0 | -10 | 3 | -10 | 9 | 3 | x
COc1ccc(NC(=S)Nc2ccc(F)cc2)cc1 | 6 | 17 | -2 | 7 | 13 | -2 | x
COc1ccccc1CC(=O)NCc1csc(-c2cccs2)n1 | 15 | 8 | -1 | 3 | -3 | -1 | x
CC(C)(C)c1nnc(NC(=O)c2cc(-c3ccccc3)nc3ccccc23)s1 | -2 | -30 | 2 | -7 | 6 | 1 | x
Cc1ccc(Cc2cnc(N3C(=N)SC(C)C3=O)s2)cc1 (stereo not drawn) | x | 6 | -2 | 53* | 22 | -1 | 70*
O=C(Nc1cccc(N2C(=O)C=CC2=O)c1)c1cccs1 | x | 17 | -2 | 77* | -7 | -5 | 19
CC1(C)CC[C@]2(C(=O)n3ccnc3)CC[C@]3(C)[C@H](C(=O)C=C4[C@@]5(C)C=C(C#N)C(=O)C(C)(C)[C@@H]5CC[C@]43C)[C@@H]2C1 | 57* | 29 | x | 55* | x | 3 | 58*

Screening results deposited in PubChem BioAssay by several laboratories.
